According to ChEMBL document CHEMBL1926550, “Synthesis and antibacterial activity of naphthyridone derivatives containing mono/difluoro-methyloxime pyrrolidine scaffolds” (2012):
In brackets after ≈: the same amount, converted by molar mass.

Experiments:
Type in all cases: functional
[1] = system: Staphylococcus aureus; assay: Antibacterial activity against methicillin-resistant Staphylococcus aureus 10-4 after 18 hrs by two fold serial dilution method; conditions: 10-4, 18 h
In short: (§1)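 Agar two-fold serial dilution in melted Mueller-Hinton agar, 128 to 0.008 μg/mL. Plates inoculated with 10⁴ cfu, incubated 35 °C for 18 h. MIC taken as lowest concentration giving no visible growth on the plate.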

[2] = system: Klebsiella pneumoniae; assay: Antibacterial activity against Klebsiella pneumoniae 10-3 after 18 hrs by two fold serial dilution method; conditions: 10-3, 18 h
In short: (§2)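 Agar two-fold serial dilution in melted Mueller-Hinton agar, final concentrations 128 down to 0.008 μg/mL. Plates inoculated with 10⁴ cfu and incubated at 35 °C for 18 h. MIC taken as the lowest concentration giving no visible growth on the plate.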

[3] = system: Staphylococcus aureus; assay: Antibacterial activity against Staphylococcus aureus ATCC 25923 after 18 hrs by two fold serial dilution method; conditions: ATCC 25923, 18 h; in short: as §2
[4] = system: Enterococcus faecium; assay: Antibacterial activity against Enterococcus faecium 09-5 after 18 hrs by two fold serial dilution method; conditions: 09-5, 18 h; in short: as §2
[5] = system: Klebsiella pneumoniae; assay: Antibacterial activity against Klebsiella pneumoniae 10-1 after 18 hrs by two fold serial dilution method; conditions: 10-1, 18 h; in short: as §2
[6] = system: Pseudomonas aeruginosa; assay: Antibacterial activity against Pseudomonas aeruginosa 10-2 after 18 hrs by two fold serial dilution method; conditions: 10-2, 18 h; in short: as §2
[7] = system: Enterococcus faecium; assay: Antibacterial activity against Enterococcus faecium 09-4 after 18 hrs by two fold serial dilution method; conditions: 09-4, 18 h; in short: as §2
[8] = system: Escherichia coli; assay: Antibacterial activity against Escherichia coli 10-2 infected KM mouse systemic infection model assessed as decrease in mouse mortality administered orally twice after 1 and 4 hrs post infection measured up to 7 days; conditions: 10-2, po
In short: (§3)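 Strains grown on MH agar at 35 °C for 18 h, suspended in gastric mucin. Male KM mice (19–21 g), groups of 10, infected intraperitoneally with 0.5 mL at 5–10× MLD. Four oral dose levels per drug at 1 and 4 h post infection. Mortality followed 7 days; ED50 with 95% confidence limits by Bliss method.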

[9] = system: Staphylococcus aureus; assay: Antibacterial activity against methicillin-resistant Staphylococcus aureus 10-2 infected KM mouse systemic infection model assessed as decrease in mouse mortality administered orally twice after 1 and 4 hrs post infection measured up to 7 days; conditions: 10-2, po; in short: as §3
[10] = system: Staphylococcus epidermidis; assay: Antibacterial activity against methicillin-resistant Staphylococcus epidermidis 10-1 after 18 hrs by two fold serial dilution method; conditions: 10-1, 18 h; in short: as §1
[11] = system: Pseudomonas aeruginosa; assay: Antibacterial activity against Pseudomonas aeruginosa ATCC 27853 after 18 hrs by two fold serial dilution method; conditions: ATCC 27853, 18 h; in short: as §2
[12] = system: Staphylococcus epidermidis; assay: Ratio of ciprofloxacin ED50 to compound ED50 for methicillin-resistant Staphylococcus epidermidis 10-4 infected KM mouse systemic infection model
[13] = system: Enterococcus faecium; assay: Antibacterial activity against Enterococcus faecium 09-1 after 18 hrs by two fold serial dilution method; conditions: 09-1, 18 h; in short: as §2
[14] = system: Staphylococcus epidermidis; assay: Antibacterial activity against methicillin-resistant Staphylococcus epidermidis 10-2 after 18 hrs by two fold serial dilution method; conditions: 10-2, 18 h; in short: as §1
[15] = system: Escherichia coli; assay: Antibacterial activity against Escherichia coli 10-2 after 18 hrs by two fold serial dilution method; conditions: 10-2, 18 h; in short: as §2
[16] = system: Enterococcus faecalis; assay: Antibacterial activity against Enterococcus faecalis 09-2 after 18 hrs by two fold serial dilution method; conditions: 09-2, 18 h; in short: as §2
[17] = system: Pseudomonas aeruginosa; assay: Antibacterial activity against Pseudomonas aeruginosa 10-1 after 18 hrs by two fold serial dilution method; conditions: 10-1, 18 h; in short: as §2
[18] = system: Staphylococcus epidermidis; assay: Antibacterial activity against methicillin-resistant Staphylococcus epidermidis 10-4 infected KM mouse systemic infection model assessed as decrease in mouse mortality administered orally twice after 1 and 4 hrs post infection measured up to 7 days; conditions: 10-4, po; in short: as §3
[19] = system: Pseudomonas aeruginosa; assay: Ratio of gemifloxacin ED50 to compound ED50 for Pseudomonas aeruginosa 10-1 infected KM mouse systemic infection model
[20] = system: Staphylococcus aureus; assay: Antibacterial activity against methicillin-resistant Staphylococcus aureus 10-3 after 18 hrs by two fold serial dilution method; conditions: 10-3, 18 h; in short: as §1
[21] = system: Staphylococcus aureus; assay: Antibacterial activity against methicillin-resistant Staphylococcus aureus 10-1 after 18 hrs by two fold serial dilution method; conditions: 10-1, 18 h; in short: as §1
[22] = system: Staphylococcus aureus; assay: Antibacterial activity against methicillin-sensitive Staphylococcus aureus 10-5 after 18 hrs by two fold serial dilution method; conditions: 10-5, 18 h; in short: as §2
[23] = system: Klebsiella pneumoniae; assay: Antibacterial activity against Klebsiella pneumoniae 10-3 infected KM mouse systemic infection model assessed as decrease in mouse mortality administered orally twice after 1 and 4 hrs post infection measured up to 7 days; conditions: 10-3, po; in short: as §3
[24] = system: Escherichia coli; assay: Antibacterial activity against Escherichia coli ATCC 25922 after 18 hrs by two fold serial dilution method; conditions: ATCC 25922, 18 h; in short: as §2
[25] = system: Streptococcus pneumoniae; assay: Antibacterial activity against Streptococcus pneumoniae 10-1 after 18 hrs by two fold serial dilution method; conditions: 10-1, 18 h; in short: as §2
[26] = system: Escherichia coli; assay: Antibacterial activity against Escherichia coli 10-3 after 18 hrs by two fold serial dilution method; conditions: 10-3, 18 h; in short: as §2
[27] = system: Staphylococcus epidermidis; assay: Antibacterial activity against methicillin-sensitive Staphylococcus epidermidis 10-1 after 18 hrs by two fold serial dilution method; conditions: 10-1, 18 h; in short: as §2
[28] = system: Staphylococcus aureus; assay: Antibacterial activity against methicillin-sensitive Staphylococcus aureus 10-3 after 18 hrs by two fold serial dilution method; conditions: 10-3, 18 h; in short: as §2
[29] = system: Enterococcus faecium; assay: Antibacterial activity against Enterococcus faecium 09-2 after 18 hrs by two fold serial dilution method; conditions: 09-2, 18 h; in short: as §2
[30] = system: Enterococcus faecalis; assay: Antibacterial activity against Enterococcus faecalis 09-1 after 18 hrs by two fold serial dilution method; conditions: 09-1, 18 h; in short: as §2
[31] = system: Escherichia coli; assay: Antibacterial activity against Escherichia coli 09-3 after 18 hrs by two fold serial dilution method; conditions: 09-3, 18 h; in short: as §2
[32] = system: Staphylococcus aureus; assay: Antibacterial activity against methicillin-sensitive Staphylococcus aureus 10-4 after 18 hrs by two fold serial dilution method; conditions: 10-4, 18 h; in short: as §2
[33] = system: Staphylococcus aureus; assay: Antibacterial activity against methicillin-sensitive Staphylococcus aureus 10-2 after 18 hrs by two fold serial dilution method; conditions: 10-2, 18 h; in short: as §2
[34] = system: Pseudomonas aeruginosa; assay: Ratio of ciprofloxacin ED50 to compound ED50 for Pseudomonas aeruginosa 10-1 infected KM mouse systemic infection model
[35] = system: Staphylococcus epidermidis; assay: Antibacterial activity against methicillin-resistant Staphylococcus epidermidis 10-4 after 18 hrs by two fold serial dilution method; conditions: 10-4, 18 h; in short: as §1
[36] = system: Staphylococcus epidermidis; assay: Antibacterial activity against methicillin-sensitive Staphylococcus epidermidis 10-2 after 18 hrs by two fold serial dilution method; conditions: 10-2, 18 h; in short: as §2
[37] = system: Klebsiella pneumoniae; assay: Antibacterial activity against Klebsiella pneumoniae 09-2 after 18 hrs by two fold serial dilution method; conditions: 09-2, 18 h; in short: as §2
[38] = system: Escherichia coli; assay: Antibacterial activity against Escherichia coli 09-1 after 18 hrs by two fold serial dilution method; conditions: 09-1, 18 h; in short: as §2
[39] = system: Staphylococcus aureus; assay: Antibacterial activity against methicillin-sensitive Staphylococcus aureus 10-6 after 18 hrs by two fold serial dilution method; conditions: 10-6, 18 h; in short: as §2
[40] = system: Escherichia coli; assay: Antibacterial activity against Escherichia coli 09-2 after 18 hrs by two fold serial dilution method; conditions: 09-2, 18 h; in short: as §2
[41] = system: Staphylococcus aureus; assay: Antibacterial activity against methicillin-sensitive Staphylococcus aureus 10-1 after 18 hrs by two fold serial dilution method; conditions: 10-1, 18 h; in short: as §2
[42] = system: Staphylococcus epidermidis; assay: Ratio of gemifloxacin ED50 to compound ED50 for methicillin-resistant Staphylococcus epidermidis 10-4 infected KM mouse systemic infection model
[43] = system: Enterococcus faecium; assay: Antibacterial activity against Enterococcus faecium 09-6 after 18 hrs by two fold serial dilution method; conditions: 09-6, 18 h; in short: as §2
[44] = system: Pseudomonas aeruginosa; assay: Antibacterial activity against Pseudomonas aeruginosa 10-1 infected KM mouse systemic infection model assessed as decrease in mouse mortality administered orally twice after 1 and 4 hrs post infection measured up to 7 days; conditions: 10-1, po; in short: as §3
[45] = system: Escherichia coli; assay: Antibacterial activity against Escherichia coli 10-1 after 18 hrs by two fold serial dilution method; conditions: 10-1, 18 h; in short: as §2
[46] = system: Enterococcus faecium; assay: Antibacterial activity against Enterococcus faecium 09-3 after 18 hrs by two fold serial dilution method; conditions: 09-3, 18 h; in short: as §2
[47] = system: Staphylococcus aureus; assay: Antibacterial activity against methicillin-resistant Staphylococcus aureus 10-2 after 18 hrs by two fold serial dilution method; conditions: 10-2, 18 h; in short: as §1
[48] = system: Pseudomonas aeruginosa; assay: Antibacterial activity against Pseudomonas aeruginosa 10-3 after 18 hrs by two fold serial dilution method; conditions: 10-3, 18 h; in short: as §2

NCC1CN(c2nc3c(cc2F)c(=O)c(C(=O)O)cn3C2CC2)C/C1=N\OC(F)F (racemic)
MIC [1]: 32 µg/mL (≈ 75.2 µM) | MIC [2]: 0.5 µg/mL (≈ 1.18 µM) | MIC [3]: 0.015 µg/mL (≈ 0.0353 µM) | MIC [4]: 16 µg/mL (≈ 37.6 µM) | MIC [5]: 0.015 µg/mL (≈ 0.0353 µM) | MIC [6]: 32 µg/mL (≈ 75.2 µM) | MIC [7]: 0.125 µg/mL (≈ 0.294 µM) | ED50 [8]: 5.83 mg/kg | ED50 [9]: 14.3 mg/kg | MIC [10]: 4 µg/mL (≈ 9.4 µM) | MIC [11]: 0.5 µg/mL (≈ 1.18 µM) | Ratio ED50 [12]: 1.4 | MIC [13]: 32 µg/mL (≈ 75.2 µM) | MIC [14]: 0.25 µg/mL (≈ 0.588 µM) | MIC [15]: 0.5 µg/mL (≈ 1.18 µM) | MIC [16]: 8 µg/mL (≈ 18.8 µM) | MIC [17]: 0.5 µg/mL (≈ 1.18 µM) | ED50 [18]: 16.9 mg/kg | Ratio ED50 [19]: 6.1 | MIC [20]: 16 µg/mL (≈ 37.6 µM) | MIC [21]: 16 µg/mL (≈ 37.6 µM) | MIC [22]: 0.008 µg/mL (≈ 0.0188 µM) | ED50 [23]: 100 mg/kg | MIC [24]: 0.008 µg/mL (≈ 0.0188 µM) | MIC [25]: 0.03 µg/mL (≈ 0.0705 µM) | MIC [26]: 8 µg/mL (≈ 18.8 µM) | MIC [27]: 64 µg/mL (≈ 150 µM) | MIC [28]: 0.06 µg/mL (≈ 0.141 µM) | MIC [29]: 32 µg/mL (≈ 75.2 µM) | MIC [30]: 4 µg/mL (≈ 9.4 µM) | MIC [31]: 16 µg/mL (≈ 37.6 µM) | MIC [32]: 0.5 µg/mL (≈ 1.18 µM) | MIC [33]: 4 µg/mL (≈ 9.4 µM) | Ratio ED50 [34]: 5.2 | MIC [35]: 2 µg/mL (≈ 4.7 µM) | MIC [36]: 32 µg/mL (≈ 75.2 µM) | MIC [37]: 32 µg/mL (≈ 75.2 µM) | MIC [38]: 16 µg/mL (≈ 37.6 µM) | MIC [39]: 0.06 µg/mL (≈ 0.141 µM) | MIC [40]: 32 µg/mL (≈ 75.2 µM) | MIC [41]: 0.015 µg/mL (≈ 0.0353 µM) | Ratio ED50 [42]: 1.4 | MIC [43]: 0.06 µg/mL (≈ 0.141 µM) | ED50 [44]: 21.3 mg/kg | MIC [45]: 16 µg/mL (≈ 37.6 µM) | MIC [46]: 16 µg/mL (≈ 37.6 µM) | MIC [47]: 1 µg/mL (≈ 2.35 µM) | MIC [48]: 4 µg/mL (≈ 9.4 µM)
